The target in experiment [1] is Signal transducer and activator of transcription 3 (Homo sapiens) (UniProt P40763). Kind of experiment: Inhibition of TPA-induced phosphorylation at Tyr705 of Stat3 in HEK293 whole cell extract at 31.6 uM treated 1 hr before TPA stimulation measured after 18 hrs by immunoblot analysis. The format is cell-based. In short, it runs like this: (§1)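 HEK293 cells were exposed to compound or DMSO for 1 h, then induced with TPA 10 ng/mL for 18 h. Cells were lysed in RIPA buffer (10 mM Tris-HCl pH 7.5, 1 mM EDTA, 0.1% SDS, 0.1% deoxycholate, protease inhibitor). Whole-cell extracts were immunoblotted for phospho-IκB-α and phospho-Stat3 (Tyr705), with tubulin as loading control.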

Experiment [2] can be described thus: Growth inhibition of human NCI60 cells. Type of experiment: functional. The following applies: Homo sapiens, NCI60.
Experiment [3] has as its target Signal transducer and activator of transcription 3 (Homo sapiens) (UniProt P40763). Kind of experiment: Inhibition of TPA-induced phosphorylation at Tyr705 of Stat3 in HEK293 whole cell extract at 40.8 uM treated 1 hr before TPA stimulation measured after 18 hrs by immunoblot analysis. Type of experiment: cell-based. In short, it runs like this: as §1
Experiment [4] in a line: Inhibition of protein synthesis in cell-free extract of mouse Krebs2 cells by SDS-PAGE. Type of experiment: functional.
The next experiment relates to HEK293. Nature of the experiment: Inhibition of TPA-induced NF-kappaB transfected in HEK293 cells treated 1 hr before TPA stimulation measured after 18 hrs by luciferase reporter gene assay. The format is cell-based. The method in brief:
(§2)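 HEK293 cells were grown in DMEM with 10% FBS at 37 °C and 5% CO2. They were transiently transfected with a luciferase reporter (0.1 µg/well); reporters were AP-1 (four TRE consensus copies from GCN4), NF-κB (five responsive-element copies) or SRE. After 24 h, medium went to DMEM with 0.2% FBS. Cells were pretreated 1 h with compound or DMSO, then given TPA 10 ng/mL for 18 h. Firefly luciferase was read from passive-lysis lysates, TPA alone = 100%, in quadruplicate.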
(In a reporter assay the amount or activity of a reporter protein is the signal.)

For experiment [5], the target named is Signal transducer and activator of transcription 3 (Homo sapiens) (UniProt P40763). Nature of the experiment: Inhibition of TPA-induced phosphorylation at Tyr705 of Stat3 in HEK293 whole cell extract at 35.5 uM treated 1 hr before TPA stimulation measured after 18 hrs by immunoblot analysis. In short, it runs like this:
as §1
(A western blot detects proteins with antibodies after separation by electrophoresis.)

For experiment [6] the target is unchanged. Kind of experiment: Inhibition of TPA-induced phosphorylation at Tyr705 of Stat3 in HEK293 whole cell extract at 71.3 uM treated 1 hr before TPA stimulation measured after 18 hrs by immunoblot analysis. Type of experiment: cell-based. In short, it runs like this:
as §1

The target in experiment [7] is T1, Inhibitor of nuclear factor kappa-B kinase subunit alpha (Homo sapiens) (UniProt O15111).
T1 sequence (whole entry): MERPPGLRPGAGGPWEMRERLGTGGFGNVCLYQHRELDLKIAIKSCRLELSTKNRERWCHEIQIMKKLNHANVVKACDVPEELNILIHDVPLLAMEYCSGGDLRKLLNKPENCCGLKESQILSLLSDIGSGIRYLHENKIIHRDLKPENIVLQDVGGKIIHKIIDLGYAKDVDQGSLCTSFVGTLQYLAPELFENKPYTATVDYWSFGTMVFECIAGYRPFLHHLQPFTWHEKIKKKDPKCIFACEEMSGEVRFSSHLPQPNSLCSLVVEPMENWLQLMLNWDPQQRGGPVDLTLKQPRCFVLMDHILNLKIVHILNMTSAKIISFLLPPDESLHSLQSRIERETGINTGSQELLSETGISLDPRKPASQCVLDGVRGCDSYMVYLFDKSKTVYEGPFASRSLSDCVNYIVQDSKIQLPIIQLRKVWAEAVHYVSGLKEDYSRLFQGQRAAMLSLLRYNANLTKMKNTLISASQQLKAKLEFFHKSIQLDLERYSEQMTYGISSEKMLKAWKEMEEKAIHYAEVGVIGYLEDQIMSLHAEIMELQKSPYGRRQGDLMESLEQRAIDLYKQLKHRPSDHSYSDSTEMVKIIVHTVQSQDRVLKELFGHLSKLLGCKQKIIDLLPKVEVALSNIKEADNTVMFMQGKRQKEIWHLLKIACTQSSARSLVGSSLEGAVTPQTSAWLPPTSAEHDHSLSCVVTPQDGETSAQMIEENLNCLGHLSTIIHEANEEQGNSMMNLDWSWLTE
Kind of experiment: Inhibition of TPA-induced IkappaBalpha phosphorylation in HEK293 whole cell extract at 71.3 uM treated 1 hr before TPA stimulation measured after 18 hrs by immunoblot analysis. The format is cell-based. In short, it runs like this:
as §1

Experiment [8] has as its target Signal transducer and activator of transcription 3 (Homo sapiens) (UniProt P40763). Nature of the experiment: Inhibition of TPA-induced phosphorylation at Tyr705 of Stat3 in HEK293 whole cell extract at 15.8 uM treated 1 hr before TPA stimulation measured after 18 hrs by immunoblot analysis. The format is cell-based. The method in brief:
as §1

Experiment [9] has as its target T1, Inhibitor of nuclear factor kappa-B kinase subunit alpha (Homo sapiens). Kind of experiment: Inhibition of TPA-induced IkappaBalpha phosphorylation in HEK293 whole cell extract at 35.5 uM treated 1 hr before TPA stimulation measured after 18 hrs by immunoblot analysis. In short, it runs like this:
as §1

A further experiment deals with HeLa. Nature of the experiment: Inhibition of protein synthesis in human HeLa cells assessed as [35S]methionine incorporation into protein treated for 45 mins before [35S]methionine addition by Whatman paper analysis. Type of experiment: functional, cell-based.
Experiment [10] deals with Signal transducer and activator of transcription 3 (Homo sapiens) (UniProt P40763). Kind of experiment: Inhibition of TPA-induced phosphorylation at Tyr705 of Stat3 in HEK293 whole cell extract at 20.4 uM treated 1 hr before TPA stimulation measured after 18 hrs by immunoblot analysis. The format is cell-based. The method in brief:
as §1

Another experiment concerns Nucleic Acid. Kind of experiment: Inhibition of TPA-induced SRE transfected in HEK293 cells treated 1 hr before TPA stimulation measured after 18 hrs by luciferase reporter gene assay. Type of experiment: cell-based. In short, it runs like this: as §2
Experiment [11] has as its target T1, Inhibitor of nuclear factor kappa-B kinase subunit alpha (Homo sapiens). Kind of experiment: Inhibition of TPA-induced IkappaBalpha phosphorylation in HEK293 whole cell extract at 40.8 uM treated 1 hr before TPA stimulation measured after 18 hrs by immunoblot analysis. Type of experiment: cell-based. In short, it runs like this:
(§3)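 HEK293 cells grown in DMEM with 10% FBS at 37 °C and 5% CO2. Cells were pretreated with quassinoid or DMSO for 1 h, then stimulated with TPA (10 ng/mL) for 18 h. Whole-cell extracts were made in RIPA buffer (10 mM Tris-HCl pH 7.5, 1 mM EDTA, 0.1% SDS, 0.1% deoxycholate, protease inhibitor). Immunoblots were probed for phospho-IκB-α, with tubulin as loading control.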

Experiment [12] has the same target. Kind of experiment: Inhibition of TPA-induced IkappaBalpha phosphorylation in HEK293 whole cell extract at 20.4 uM treated 1 hr before TPA stimulation measured after 18 hrs by immunoblot analysis. Type of experiment: cell-based. In short, it runs like this:
as §3

The target is the same in experiment [13]. Nature of the experiment: Inhibition of TPA-induced IkappaBalpha phosphorylation in HEK293 whole cell extract at 31.6 uM treated 1 hr before TPA stimulation measured after 18 hrs by immunoblot analysis. Type of experiment: cell-based. The method in brief: as §1
Experiment [14] shares this target. Nature of the experiment: Inhibition of TPA-induced IkappaBalpha phosphorylation in HEK293 whole cell extract at 15.8 uM treated 1 hr before TPA stimulation measured after 18 hrs by immunoblot analysis. Type of experiment: cell-based. In short, it runs like this: as §1
Experiment [15] can be described thus: Growth inhibition of human AP-1 beta-lactamase reporter screening assay cells at 1 uM. The conditions noted are these: AP-1 reporter cells.

pIC50: −log10 of the molar value. Activity calls are given as the source filed them. No cut-off for these calls is given here.

Signal transducer and activator of transcription 3 (Homo sapiens), sequence (P40763 whole entry): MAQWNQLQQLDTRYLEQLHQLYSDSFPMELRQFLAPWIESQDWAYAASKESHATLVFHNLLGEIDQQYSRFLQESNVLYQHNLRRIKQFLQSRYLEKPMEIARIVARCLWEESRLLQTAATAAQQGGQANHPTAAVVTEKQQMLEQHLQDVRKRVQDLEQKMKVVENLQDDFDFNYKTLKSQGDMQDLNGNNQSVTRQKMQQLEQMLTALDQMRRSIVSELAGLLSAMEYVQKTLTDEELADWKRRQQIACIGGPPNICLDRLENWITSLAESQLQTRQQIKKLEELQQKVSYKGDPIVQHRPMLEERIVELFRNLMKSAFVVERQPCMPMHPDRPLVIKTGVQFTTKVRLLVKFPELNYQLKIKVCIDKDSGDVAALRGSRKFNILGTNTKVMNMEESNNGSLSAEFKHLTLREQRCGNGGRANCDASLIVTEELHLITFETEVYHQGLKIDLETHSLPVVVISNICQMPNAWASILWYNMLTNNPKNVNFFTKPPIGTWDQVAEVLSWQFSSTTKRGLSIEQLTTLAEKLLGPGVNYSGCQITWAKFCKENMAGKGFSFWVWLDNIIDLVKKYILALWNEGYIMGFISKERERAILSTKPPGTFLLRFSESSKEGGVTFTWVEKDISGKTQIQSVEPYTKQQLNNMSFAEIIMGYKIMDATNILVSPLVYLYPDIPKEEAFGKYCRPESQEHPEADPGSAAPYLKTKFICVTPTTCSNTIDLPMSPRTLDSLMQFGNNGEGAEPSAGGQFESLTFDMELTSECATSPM

For orientation: inhibition means the share of the control response that was lost under treatment. As usually defined, the GI50 is the concentration that inhibits growth by half. Read a high GI50 as lower sensitivity of the cells. In general, IC50 refers to the concentration that inhibits the measured activity by half. Higher therefore signals weaker potency. A word on the pIC50: it is the negative decadic logarithm of the IC50, by convention in mol/L. With `CC(C)=CC(=O)O[C@@H]1[C@H]2C(C)=C[C@H](O)[C@@H](O)[C@]2(C)[C@H]2[C@]3(O)OC[C@@]24[C@@H]1OC(=O)C[C@H]4[C@@H](C)[C@H]3O`, the inhibition entry in [1], in [3], in [5], in [6], in [8] and in [10] was “inactive” each time. This compound had a 50% growth inhibitory concentration (GI50) in experiment [2] of 260 nM. In addition, in [4], the half-inhibitory concentration (IC50) is 910 nM. Moreover, the inhibition result with HEK293 and with Nucleic Acid was “Dose-dependent effect” throughout. In addition, the inhibition entry in experiment [7] and in experiment [9] was “Active” throughout. Further, in the experiment on HeLa, the negative-log IC50 (pIC50) is 6.17.

With `CC[C@](C)(O)C(=O)O[C@H]1C(=O)O[C@@H]2C[C@H]3C(C)=CC(=O)[C@@H](O)[C@]3(C)[C@H]3[C@@]4(O)OC[C@]32[C@@H]1[C@@H](C)[C@H]4O` (stereo in doubt; 4), the inhibition entry in experiment [1], in [3], in experiment [5], in experiment [6], in experiment [8] and in experiment [10] was “inactive” each time. Further, the inhibition entry in the experiment on HEK293 and in the experiment with Nucleic Acid was “Dose-dependent effect” throughout. For the same compound, the inhibition result in experiment [11] and in [12] was “Active” each time.

For `CCC(C)C(=O)O[C@H]1C(=O)O[C@@H]2C[C@H]3C(C)=CC(=O)[C@@H](O)[C@]3(C)[C@H]3[C@]4(O)OC[C@]32[C@@H]1[C@@H](C)[C@H]4O` (some centres not stated) [AILANTHINONE], the inhibition entry in experiment [1], in [3], in [5], in [6], in [8] and in experiment [10] was “inactive” each time. In experiment [2], this compound yielded a GI50 of 31000 nM. The inhibition entry in [13] and in [14] was “Active” each time. The compound also returned a half-maximal inhibitory concentration (IC50) in experiment [4] of 420 nM. In addition, the inhibition entry in the experiment with HEK293 and with Nucleic Acid was “Dose-dependent effect” throughout. In addition, the negative-log IC50 (pIC50) with HeLa was 8.47. This compound gave an inhibition at 1 µM in experiment [15] below 25%.

The record behind these values is ChEMBL document CHEMBL1152334, “Quassinoid inhibition of AP-1 function does not correlate with cytotoxicity or protein synthesis inhibition” (J Nat Prod, 2009).
